Some results are limits rather than exact numbers.

The values below come from ChEMBL document CHEMBL3585325, “Discovery of (1R,2S)-2-{[(2,4-Dimethylpyrimidin-5-yl)oxy]methyl}-2-(3-fluorophenyl)-N-(5-fluoropyridin-2-yl)cyclopropanecarboxamide (E2006): A Potent and Efficacious Oral Orexin Receptor Antagonist” (J Med Chem, 2015).

The nature of data set [1]: Plasma concentration in C57BL/6NCrlCrlj mouse at 10 mg/kg, po administered as single dose measured after 3 hrs by LC-MS/MS analysis. Type of data set: ADME, organism-based. Summed up: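 Male C57BL/6NCrlCrlj mice given a single 10 mg/kg oral dose as a suspension in 0.5% aqueous methylcellulose. At 1 or 3 h, under pentobarbital anesthesia, CSF was taken from the cisterna magna and then blood from the abdominal aorta (spun to plasma). Samples were acetonitrile-precipitated with deuterated internal standard and run by LC-MS/MS. Values are mean with SEM.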

For data set [2], the system named is Mus musculus. Kind of data set: Sleep promoting activity in C57BL/6NCrlCrlj mouse assessed as reduction in wakefulness time at 10 mg/kg, po administered immediately prior to beginning of dark cycle measured during first 3 hrs after drug administration by electroencephalogram/electromyogram analysis (reference value: 116.7 min). It counts as functional. Summed up:
(§1)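 Male C57BL/6NCrlCrlj mice implanted with EEG/EMG electrodes were dosed orally in 10% Cremophor EL, 5% DMSO in saline just before lights-off (ZT12) and recorded from ZT12 to ZT20. Group sizes were n=6 dosed and n=7 vehicle. Stages were scored by software with blinded visual confirmation; cumulative first-3-h times are mean with SEM. Dunnett's test was run after one-way ANOVA.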

The subject of data set [3] is Mus musculus. Description: Sleep promoting activity in C57BL/6NCrlCrlj mouse assessed as increase in non-REM sleep at 10 mg/kg, po administered immediately prior to beginning of dark cycle measured during first 3 hrs after drug administration by electroencephalogram/electromyogram analysis (reference value: 62.6 min). It counts as functional. A digest of the protocol: as §1

Data set [4] has as its system Mus musculus. Description: Sleep promoting activity in C57BL/6NCrlCrlj mouse assessed as increase in non-REM sleep at 30 mg/kg, po administered immediately prior to beginning of dark cycle measured during first 3 hrs after drug administration by electroencephalogram/electromyogram analysis (reference value: 62.6 min). It counts as functional. Summed up: as §1
Data set [5] deals with T1, Orexin/Hypocretin receptor type 1 (Homo sapiens, UniProt O43613).
T1 sequence (O43613 whole entry): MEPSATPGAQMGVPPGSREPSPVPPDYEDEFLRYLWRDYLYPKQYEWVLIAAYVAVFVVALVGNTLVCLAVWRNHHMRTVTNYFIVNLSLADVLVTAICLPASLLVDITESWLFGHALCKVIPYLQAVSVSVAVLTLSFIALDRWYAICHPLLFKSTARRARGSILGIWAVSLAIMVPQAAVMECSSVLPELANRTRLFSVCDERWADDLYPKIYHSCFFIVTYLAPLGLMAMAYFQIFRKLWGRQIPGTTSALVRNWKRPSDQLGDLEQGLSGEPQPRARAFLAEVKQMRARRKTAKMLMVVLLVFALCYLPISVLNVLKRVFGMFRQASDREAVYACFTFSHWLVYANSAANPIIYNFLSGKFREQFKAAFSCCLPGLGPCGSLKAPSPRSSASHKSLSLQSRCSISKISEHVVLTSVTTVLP
Kind of data set: Binding affinity to human OX1R by radioligand displacement binding assay. A digest of the protocol:
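Ki values come from single experiments run in triplicate.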
For orientation: Loss of bound radioactivity is the signal in a displacement assay; it reports binding, not function.

Data set [6] deals with T2, CYP3A (Homo sapiens, UniProt P08684+P20815+P24462+Q9HB55). Description: Time dependent inhibition of CYP3A in human liver microsomes assessed as enzyme activity using midazolam as substrate at 10 uM incubated for 30 mins prior to substrate addition for 10 mins by LC-MS/MS analysis. Type of data set: ADME. Details: scale not given: the % may be the effect or the level left. Conditions: probe midazolam, read-out: Activity. A digest of the protocol:
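Test compound at 10 μM preincubated 30 min at 37 °C with human liver microsomes (0.2 mg/mL), with or without an NADPH-generating system. Mixture then diluted 10-fold into a marker-substrate cocktail plus NADPH system and incubated 10 min at 37 °C. Midazolam served as the CYP3A probe. Metabolites measured by LC−MS/MS. Result is the residual activity with NADPH relative to without, as % of control.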
Background: Liver microsomes are a subcellular fraction often used to study metabolism.

The target of data set [7] is Voltage-gated inwardly rectifying potassium channel KCNH2 (Homo sapiens, UniProt Q12809). Kind of data set: Inhibition of human ERG.
Another data set deals with Cytochrome P450 2C9 (Homo sapiens, UniProt P11712). Description: Inhibition of CYP2C9 in human liver microsomes using tolbutamide as susbtrate incubated for 30 mins prior to substrate addition for 10 mins by LC-MS/MS analysis. Type of data set: ADME.
The target of a further data set is Cytochrome P450 2D6 (Homo sapiens, UniProt P10635). Description: Inhibition of CYP2D6 in human liver microsomes using bufuralol as susbtrate incubated for 30 mins prior to substrate addition for 10 mins by LC-MS/MS analysis. It counts as ADME.
Data set [8] concerns the target T2, CYP3A. Kind of data set: Inhibition of CYP3A in human liver microsomes assessed as enzyme activity using midazolam as substrate incubated for 30 mins prior to substrate addition for 10 mins by LC-MS/MS analysis. It counts as ADME. Conditions: probe midazolam. A digest of the protocol:
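Compound preincubated 30 min at 37 °C with human liver microsomes (0.2 mg/mL), with or without an NADPH-generating system. The mix was diluted 10-fold into a marker-substrate cocktail plus NADPH system and incubated 10 min at 37 °C. Marker metabolites were measured by LC-MS/MS; residual activity with NADPH was expressed relative to without.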

Data set [9] can be described thus: Plasma clearance in C57BL/6NCrlCrlj mouse at 1 mg/kg, iv by LC-MS/MS analysis. It counts as ADME, organism-based. Summed up: (§2)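 Male C57BL/6NCrlCrlj mice dosed intravenously at 1 mg/kg in 10% DMSO in water. Blood was taken from the tail vein at set time points and spun to plasma. Concentrations were measured by LC-MS/MS (MRM, positive mode) against a 1/x²-weighted standard curve with internal standard. Parameters came from noncompartmental analysis.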

Data set [10] in a line: Volume of distribution at steady state in C57BL/6NCrlCrlj mouse at 1 mg/kg, iv by LC-MS/MS analysis. Type of data set: ADME, organism-based. The settings on record: in vivo, read-out: Vdss. A digest of the protocol:
as §2

A short description of data set [11]: AUC (0 to infinity) in C57BL/6NCrlCrlj mouse at 10 mg/kg, po by LC-MS/MS analysis. It counts as ADME, organism-based. The settings on record: in vivo. More on the design: dose 10 mg/kg, route oral, time infinity. Summed up:
(§3)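 Male C57BL/6NCrlCrlj mice dosed orally at 10 mg/kg in 10% Cremophor EL, 5% DMSO in saline. Tail-vein blood was taken at set time points and spun to plasma. Quantified by LC-MS/MS (MRM, positive mode) with internal standard and a 1/x²-weighted calibration. Parameters came from noncompartmental analysis.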

Data set [12] can be described thus: Half life in C57BL/6NCrlCrlj mouse at 10 mg/kg, po by LC-MS/MS analysis. It counts as ADME, organism-based. Conditions: in vivo. A digest of the protocol: as §3
A short description of data set [13]: Tmax in C57BL/6NCrlCrlj mouse at 10 mg/kg, po by LC-MS/MS analysis. The settings on record: in vivo. Type of data set: ADME, organism-based. Summed up:
as §3

Data set [14] can be described thus: AUC (0 to infinity) in C57BL/6NCrlCrlj mouse at 30 mg/kg, po by LC-MS/MS analysis. It counts as ADME, organism-based. Details: dose 30 mg/kg, time infinity, route oral. Conditions: in vivo.
The nature of data set [15]: Tmax in C57BL/6NCrlCrlj mouse at 30 mg/kg, po by LC-MS/MS analysis. The settings on record: in vivo. Type of data set: ADME, organism-based.

Chain of Cytochrome P450 2D6 (P10635 whole entry): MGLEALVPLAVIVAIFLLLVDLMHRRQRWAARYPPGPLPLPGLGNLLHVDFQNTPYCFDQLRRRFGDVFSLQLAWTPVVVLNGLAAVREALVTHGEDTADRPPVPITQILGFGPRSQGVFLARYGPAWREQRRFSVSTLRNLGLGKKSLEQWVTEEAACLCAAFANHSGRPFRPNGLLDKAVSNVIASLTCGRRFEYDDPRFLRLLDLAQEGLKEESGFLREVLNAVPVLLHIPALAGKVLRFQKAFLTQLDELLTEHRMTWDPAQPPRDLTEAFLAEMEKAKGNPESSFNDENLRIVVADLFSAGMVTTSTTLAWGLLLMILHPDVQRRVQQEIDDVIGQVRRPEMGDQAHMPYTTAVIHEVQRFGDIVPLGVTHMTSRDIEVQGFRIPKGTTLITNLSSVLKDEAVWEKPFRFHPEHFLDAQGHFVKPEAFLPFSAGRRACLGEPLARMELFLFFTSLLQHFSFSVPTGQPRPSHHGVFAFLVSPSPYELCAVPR
Chain of Voltage-gated inwardly rectifying potassium channel KCNH2 (Q12809 whole entry): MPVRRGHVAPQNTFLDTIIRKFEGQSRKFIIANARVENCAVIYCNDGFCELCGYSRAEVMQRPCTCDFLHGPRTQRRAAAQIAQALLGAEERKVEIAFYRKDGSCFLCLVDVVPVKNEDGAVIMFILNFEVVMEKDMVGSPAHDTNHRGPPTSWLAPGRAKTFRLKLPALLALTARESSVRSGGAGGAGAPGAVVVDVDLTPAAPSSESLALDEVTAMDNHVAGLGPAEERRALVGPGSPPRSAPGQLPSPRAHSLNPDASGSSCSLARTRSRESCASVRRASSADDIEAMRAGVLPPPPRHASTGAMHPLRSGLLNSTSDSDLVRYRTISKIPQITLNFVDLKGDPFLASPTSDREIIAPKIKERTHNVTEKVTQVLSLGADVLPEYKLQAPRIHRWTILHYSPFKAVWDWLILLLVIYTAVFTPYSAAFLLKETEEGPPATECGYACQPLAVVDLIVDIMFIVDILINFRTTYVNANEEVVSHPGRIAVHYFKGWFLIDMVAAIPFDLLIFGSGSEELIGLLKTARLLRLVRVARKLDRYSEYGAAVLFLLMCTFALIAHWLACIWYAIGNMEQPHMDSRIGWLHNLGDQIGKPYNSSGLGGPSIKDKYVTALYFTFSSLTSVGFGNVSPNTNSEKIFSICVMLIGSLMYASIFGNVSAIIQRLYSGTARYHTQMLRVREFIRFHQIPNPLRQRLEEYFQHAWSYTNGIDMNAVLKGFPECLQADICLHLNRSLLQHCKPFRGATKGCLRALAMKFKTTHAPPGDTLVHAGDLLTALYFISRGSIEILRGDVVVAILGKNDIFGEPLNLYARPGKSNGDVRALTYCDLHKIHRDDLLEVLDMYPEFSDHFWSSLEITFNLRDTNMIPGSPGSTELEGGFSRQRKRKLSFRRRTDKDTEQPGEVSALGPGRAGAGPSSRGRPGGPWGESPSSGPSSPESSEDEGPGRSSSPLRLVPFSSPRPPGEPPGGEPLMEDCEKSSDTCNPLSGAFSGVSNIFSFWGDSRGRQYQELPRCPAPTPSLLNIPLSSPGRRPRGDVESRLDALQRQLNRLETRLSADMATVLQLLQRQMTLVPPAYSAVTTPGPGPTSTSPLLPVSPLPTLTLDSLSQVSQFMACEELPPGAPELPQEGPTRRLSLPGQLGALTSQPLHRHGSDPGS
Chain of Cytochrome P450 2C9 (P11712 whole entry): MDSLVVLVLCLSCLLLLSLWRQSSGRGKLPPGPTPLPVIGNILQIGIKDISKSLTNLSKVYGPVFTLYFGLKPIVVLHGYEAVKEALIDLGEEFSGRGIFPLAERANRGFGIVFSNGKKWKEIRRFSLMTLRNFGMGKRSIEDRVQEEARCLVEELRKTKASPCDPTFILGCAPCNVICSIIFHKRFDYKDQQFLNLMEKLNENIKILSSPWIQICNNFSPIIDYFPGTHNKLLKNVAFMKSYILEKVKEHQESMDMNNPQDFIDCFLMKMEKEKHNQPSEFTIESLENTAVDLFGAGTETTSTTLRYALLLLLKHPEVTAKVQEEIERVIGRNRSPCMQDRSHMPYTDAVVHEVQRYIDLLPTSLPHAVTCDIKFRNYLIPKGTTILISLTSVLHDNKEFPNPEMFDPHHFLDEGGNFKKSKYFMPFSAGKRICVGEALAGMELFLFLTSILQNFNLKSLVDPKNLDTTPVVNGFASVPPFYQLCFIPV

A word on the Ki: it is the equilibrium dissociation constant of an inhibitor or competing ligand from its target. What is called IC50 is the concentration that gives 50% inhibition. A word on the clearance: it is the volume of plasma or blood freed of the substance per unit of time. The AUC(0-inf) is total exposure, with the tail of the curve extrapolated. One may read the half-life as how long it takes for the measured level to halve. As a reminder, the Tmax is the time at which the peak concentration occurs. Take `Cc1ncc(OC[C@@]2(c3cccc(F)c3)C[C@H]2C(=O)Nc2ccc(F)cn2)c(C)n1` [LEMBOREXANT]: in data set [1], the concentration at 3 h amounted to 158 nM. Besides, the Time with Mus musculus [2] is 77.1 min; in the data set with Mus musculus [3], 99.3 min; in the data set with Mus musculus [4] it was 95.5 min. The compound further displayed a Ki in data set [5] of 0.006 µM. In addition, the activity at 10 min, 10 µM on CYP3A [6] came to 76%. Further, the IC50 in data set [7] is 6.1 µM; against Cytochrome P450 2C9, over 20 µM; at Cytochrome P450 2D6, over 20 µM. Moreover, at CYP3A [8], the IC50 at 30 min was over 20 µM. The compound further showed a clearance in data set [9] of 17.7 mL/min/kg. Besides, the Vd in data set [10] turned out to be 2.71 L/kg. Also, the AUC(0-inf) in data set [11] was found to be 1910 ng·h/mL; in [14] it was 4130 ng·h/mL. Also, the half-life in data set [12] is 2.2 h. For the same compound, the values for the Tmax in [13] and in data set [15] were 0.25 h and 1 h, respectively.
